# Experimental data: ChEMBL document CHEMBL1132256, “Structure-activity relationships for substituted bis(acridine-4-carboxamides): a new class of anticancer agents” (J Med Chem, 1999)
# Legend:
# Jurkat [1] = assay: Concentration required to inhibit 50% growth of human Jurkat cells; assay type: functional, cell-based
# How it was run: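 Jurkat leukemia (JLC) cells seeded at 3.75 × 10^3 cells/well and exposed to drug for 4 days; growth measured by sulforhodamine assay. IC50 = drug concentration (nM) reducing cell number to 50% of control cultures. Independent assays in duplicate, coefficients of variation ca. 25%.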
# [2] = tested on: Lewis lung carcinoma cell line; assay: Inhibitory activity of tested against Murine Lewis lung carcinoma; assay type: functional, cell-based; settings: Mus musculus
# How it was run: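 Lewis lung carcinoma (LLTC) cells at 10^3 cells/well, 4-day continuous drug exposure, growth read by sulforhodamine assay. IC50 (nM) = concentration giving 50% of control cell number. Duplicate independent assays, CV ca. 25%.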
# P388 = assay: Inhibitory activity against Murine […]; assay type: functional, cell-based; settings: Mus musculus
# How it was run: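 Murine P388 leukemia cells seeded at 4.5 × 10^3 cells/well, cultured 3 days with drug; growth measured by [3H]TdR uptake. IC50 = drug concentration (nM) reducing cell number to 50% of controls. Independent assays in duplicate, CV ca. 25%.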
# Jurkat [3] = assay: Ratio of inhibitory activity against amsacrine resistant jurkat cells to inhibitory activity against wild type human jurkat cells; assay type: functional
# How it was run: (§1)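 Wild-type Jurkat (JLC) and its amsacrine-resistant (JLA) or doxorubicin-resistant (JLD) sublines each seeded at 3.75 × 10^3 cells/well, 4 days with drug, sulforhodamine read-out. IC50 (nM) for 50% of control cell number; ratio = resistant-line IC50 divided by JLC IC50. Duplicate assays, CV ca. 25%.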
# Jurkat [4] = assay: Ratio of inhibitory activity against doxorubicin resistant jurkat cells to inhibitory activity against wild type human jurkat cells; assay type: functional; how it was run: as §1
# CAKI-1 = assay: inhibitory activity against renal tumor […] cell line.; assay type: functional; settings: Homo sapiens
# How it was run: (§2)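 Tested in the NCI human cell line panel. GI50 = drug concentration (nM) giving growth inhibition to 50% of controls; values below 10 nM were taken as 10 nM in calculations.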
# HCT-116 = assay: inhibitory activity against colon HCT116 cell line.; assay type: functional; settings: Homo sapiens; how it was run: as §2
# HT-29 = assay: inhibitory activity against colon HT-29 cell line.; assay type: functional; settings: Homo sapiens; how it was run: as §2
# MCF7 = assay: inhibitory activity against multi drug resistant MCF cell line.; assay type: functional; settings: Homo sapiens, in the assay text read “MCF7 cell line” for “multi drug resistant MCF cell line”; how it was run: as §2
# NCI/ADR-RES = assay: inhibitory activity against multi drug resistant NCI/ADR cell line.; assay type: functional; settings: Homo sapiens; how it was run: as §2
# SK-OV-3 = assay: inhibitory activity against ovarian carcinoma SKOV3 cell line.; assay type: functional; settings: Homo sapiens; how it was run: as §2
IC50 (Jurkat [1]) [nM],IC50 [2] [nM],IC50 (P388) [nM],GI50 (HCT-116) [nM],GI50 (HT-29) [nM],GI50 (MCF7) [nM],GI50 (SK-OV-3) [nM],Compound,Ratio (Jurkat [3]),Ratio (Jurkat [4]),GI50 (CAKI-1) [nM],GI50 (NCI/ADR-RES) [nM]
12,6,48,–,–,–,–,Cc1cccc2cc3c(Cl)ccc(C(=O)NCCCN(C)CCCNC(=O)c4ccc(Cl)c5cc6cccc(C)c6nc45)c3nc12,0.3,0.6,–,–
136,46,170,–,–,–,–,CN(CCCNC(=O)c1cccc2cc3cc(Cl)ccc3nc12)CCCNC(=O)c1cccc2cc3cc(Cl)ccc3nc12,0.8,0.9,–,–
2080,2080,1450,–,–,–,–,CC(C)c1ccc2nc3c(C(=O)NCCCN(C)CCCNC(=O)c4cccc5cc6cc(C(C)C)ccc6nc45)cccc3cc2c1,1.1,1.1,–,–
1640,770,1080,–,–,–,–,CCc1ccc2nc3c(C(=O)NCCCN(C)CCCNC(=O)c4cccc5cc6cc(CC)ccc6nc45)cccc3cc2c1,0.9,1.4,–,–
51,20,76,–,–,–,–,COc1ccc2cc3cccc(C(=O)NCCCN(C)CCCNC(=O)c4cccc5cc6ccc(OC)cc6nc45)c3nc2c1,0.5,0.8,–,–
52,20,24,–,–,–,–,CN(CCCNC(=O)c1cccc2cc3ccc(F)cc3nc12)CCCNC(=O)c1cccc2cc3ccc(F)cc3nc12,0.6,0.9,–,–
177,56,345,130,62,530,3040,Cc1ccc2cc3cccc(C(=O)NCCCN(C)CCCNC(=O)c4cccc5cc6ccc(C)cc6nc45)c3nc2c1,0.7,0.9,669,407
96,32,140,–,–,–,–,CN(CCCNC(=O)c1cccc2cc3cc(F)ccc3nc12)CCCNC(=O)c1cccc2cc3cc(F)ccc3nc12,0.6,0.8,–,–
760,183,970,–,–,–,–,CN(CCCNC(=O)c1cccc2cc3cc(N(C)C)ccc3nc12)CCCNC(=O)c1cccc2cc3cc(N(C)C)ccc3nc12,1,0.9,–,–
105,20,210,–,–,–,–,Cc1cc(C)c2nc3c(C(=O)NCCCN(C)CCCNC(=O)c4cccc5cc6cc(C)cc(C)c6nc45)cccc3cc2c1,0.5,0.8,–,–
46,5.9,113,–,–,–,–,CN(CCCNC(=O)c1cc(Cl)cc2cc3ccccc3nc12)CCCNC(=O)c1cc(Cl)cc2cc3ccccc3nc12,0.7,0.9,–,–
226,35,225,–,–,–,–,CN(CCCNC(=O)c1cccc2cc3cc(Br)ccc3nc12)CCCNC(=O)c1cccc2cc3cc(Br)ccc3nc12,0.7,0.9,–,–
58,18,49,–,–,–,–,CN(CCCNC(=O)c1cccc2cc3ccc(Br)cc3nc12)CCCNC(=O)c1cccc2cc3ccc(Br)cc3nc12,0.6,0.9,–,–
355,160,9600,–,–,–,–,CN(CCCNC(=O)c1cccc2cc3ccc(C(F)(F)F)cc3nc12)CCCNC(=O)c1cccc2cc3ccc(C(F)(F)F)cc3nc12,0.6,1.1,–,–
11,1.8,23,< 10,< 10,< 10,87,Cc1cccc2cc3cccc(C(=O)NCCCN(C)CCCNC(=O)c4cccc5cc6cccc(C)c6nc45)c3nc12,0.4,0.7,< 10,116
255,67,220,< 10,265,546,460,Cc1cc(C(=O)NCCCN(C)CCCNC(=O)c2cc(C)cc3cc4ccccc4nc23)c2nc3ccccc3cc2c1,0.7,1.1,247,657
2080,1050,2760,–,–,–,–,CC(C)c1cccc2cc3cccc(C(=O)NCCCN(C)CCCNC(=O)c4cccc5cc6cccc(C(C)C)c6nc45)c3nc12,0.9,1.1,–,–
1070,1400,1760,–,–,–,–,CN(CCCNC(=O)c1cccc2cc3cc(C(C)(C)C)ccc3nc12)CCCNC(=O)c1cccc2cc3cc(C(C)(C)C)ccc3nc12,1.1,1.1,–,–
225,320,760,–,–,–,–,CN(CCCNC(=O)c1cccc2cc3ccc(N(C)C)cc3nc12)CCCNC(=O)c1cccc2cc3ccc(N(C)C)cc3nc12,0.3,0.6,–,–
1020,610,710,–,–,–,–,CN(CCCNC(=O)c1cccc2cc3cc(-c4ccccc4)ccc3nc12)CCCNC(=O)c1cccc2cc3cc(-c4ccccc4)ccc3nc12,1,1.1,–,–
147,20,132,–,–,–,–,COc1ccc2nc3c(C(=O)NCCCN(C)CCCNC(=O)c4cccc5cc6cc(OC)ccc6nc45)cccc3cc2c1,0.7,1.1,–,–
180,670,2130,–,–,–,–,CN(CCCNC(=O)c1cccc2cc3cccc(N(C)C)c3nc12)CCCNC(=O)c1cccc2cc3cccc(N(C)C)c3nc12,0.7,0.9,–,–
345,170,430,330,103,394,12000,COc1cccc2cc3cccc(C(=O)NCCCN(C)CCCNC(=O)c4cccc5cc6cccc(OC)c6nc45)c3nc12,0.5,0.8,1490,1390
3.9,1.4,21,–,–,–,–,Cc1ccc(C(=O)NCCCN(C)CCCNC(=O)c2ccc(C)c3cc4cccc(C)c4nc23)c2nc3c(C)cccc3cc12,0.3,0.7,–,–
127,42,400,–,–,–,–,CN(CCCNC(=O)c1ccc(Cl)c2cc3ccccc3nc12)CCCNC(=O)c1ccc(Cl)c2cc3ccccc3nc12,0.6,1,–,–
20,8.8,41,–,–,–,–,Cc1ccc(Cl)c2cc3cccc(C(=O)NCCCN(C)CCCNC(=O)c4cccc5cc6c(Cl)ccc(C)c6nc45)c3nc12,0.5,0.7,–,–
–,12,–,–,–,–,–,COc1cc(NS(C)(=O)=O)ccc1Nc1c2ccccc2nc2ccccc12 [AMSACRINE],85,74,–,–
–,22,31,–,–,–,–,COc1cccc2c1C(=O)c1c(O)c3c(c(O)c1C2=O)C[C@@](O)(C(=O)CO)C[C@@H]3O[C@H]1C[C@H](N)[C@H](O)[C@H](C)O1 [DOXORUBICIN],4.4,13,–,–
